Test results from PMC10870114 (Clinical Cancer Research, 2023).

Key:
[1] = test system: locally advanced rectal cancer; assay: Tumor response; type: in vivo, human
[2] = Plasma pharmacokinetics on fraction day; type: in vivo, human
[3] = test system: locally advanced rectal cancer; assay: Neoadjuvant rectal; type: in vivo, human; conditions: for NAR score, median: patients who underwent surgery
Outline: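 Patients without clinical complete response were to have surgery 9.5±2 weeks after CRT completion. On the resected tissue, tumour regression was graded by the modified Ryan scheme, from 0 (complete response) to 3 (poor or no response). The NAR score was calculated only for operated patients, with lower scores denoting better prognosis.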

[4] = test system: patients with locally advanced rectal cancer; assay: Dose-limiting toxicities; type: in vivo, human
[5] = test system: locally advanced rectal cancer; assay: Disease-free survival, recurrence and progression events; type: in vivo, human
Outline: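 They also received capecitabine 825 mg/m2 twice daily and RT 50–50.4 Gy in 25 or 28 fractions, 5 days/week, for 5–5.5 weeks. DFS was estimated by Kaplan–Meier with two-sided 95% CI.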

[6] = test system: patients with advanced solid tumors; conditions: cited from earlier work
DNA-PK = DNA-PK (Homo sapiens, UniProt P78527); assay: pDNA-PK/tDNA-PK ratio in bleomycin-stimulated PBMCs, pre- and post-dosing; conditions: PBMCs stimulated with bleomycin ex vivo; evidence of target engagement
[7] = test system: patients with locally advanced rectal cancer; assay: Late toxicities and deaths after the on-treatment period; type: in vivo, human
[8] = test system: patients with locally advanced head and neck cancer; conditions: NCT02516813; cited from earlier work
[9] = Overall, peposertib 50-250 mg + RT + capecitabine, n = 19
[10] = peposertib 50 mg + RT + capecitabine, n = 1
[11] = peposertib 100 mg + RT + capecitabine, n = 6
[12] = peposertib 150 mg + RT + capecitabine, n = 6
[13] = peposertib 250 mg + RT + capecitabine, n = 6

SMILES: COc1ccc([C@@H](O)c2cc(-c3ncnc4cc(N5CCOCC5)ccc34)c(F)cc2Cl)nn1 [Peposertib]
- cCR rate ([1]; 8 weeks after CRT completion, all cohorts, n = 3 of 19): 15.8%
- Clinical complete response: Responders [1, 9]: 3 (15.8) n (%)
- Clinical response: Complete response [1, 9]: 3 (15.8) n (%)
- Clinical response: Incomplete response [1, 9]: 4 (21.1) n (%)
- Clinical response: Near-complete response [1, 9]: 8 (42.1) n (%)
- Clinical response: Progressive disease [1, 9]: 0 (0) n (%)
- Composite endpoint cCR/pCR: Responders [1, 9]: 1 (5.3) n (%)
- Pathologic complete response: Responders [1, 9]: 0 (0) n (%)
- Composite endpoint cCR/pCR rate ([1]; all cohorts, one of 19 patients (100-mg cohort)): 5.3%
- Patients achieving pCR ([1]; of the nine patients who opted for surgery): none
- Clinical complete response: Responders [1, 10]: 0 (0) n (%)
- Clinical response: Complete response [1, 10]: 0 (0) n (%)
- Clinical response: Incomplete response [1, 10]: 0 (0) n (%)
- Clinical response: Near-complete response [1, 10]: 1 (100) n (%)
- Clinical response: Progressive disease [1, 10]: 0 (0) n (%)
- Composite endpoint cCR/pCR: Responders [1, 10]: 0 (0) n (%)
- Pathologic complete response: Responders [1, 10]: 0 (0) n (%)
- Clinical complete response: Responders [1, 11]: 1 (16.7) n (%)
- Clinical response: Complete response [1, 11]: 1 (16.7) n (%)
- Clinical response: Incomplete response [1, 11]: 1 (16.7) n (%)
- Clinical response: Near-complete response [1, 11]: 2 (33.3) n (%)
- Clinical response: Progressive disease [1, 11]: 0 (0) n (%)
- Composite endpoint cCR/pCR: Responders [1, 11]: 1 (16.7) n (%)
- Pathologic complete response: Responders [1, 11]: 0 (0) n (%)
- Clinical complete response: Responders [1, 12]: 1 (16.7) n (%)
- Clinical response: Complete response [1, 12]: 1 (16.7) n (%)
- Clinical response: Incomplete response [1, 12]: 2 (33.3) n (%)
- Clinical response: Near-complete response [1, 12]: 2 (33.3) n (%)
- Clinical response: Progressive disease [1, 12]: 0 (0) n (%)
- Composite endpoint cCR/pCR: Responders [1, 12]: 0 (0) n (%)
- Pathologic complete response: Responders [1, 12]: 0 (0) n (%)
- Clinical complete response: Responders [1, 13]: 1 (16.7) n (%)
- Clinical response: Complete response [1, 13]: 1 (16.7) n (%)
- Clinical response: Incomplete response [1, 13]: 1 (16.7) n (%)
- Clinical response: Near-complete response [1, 13]: 3 (50.0) n (%)
- Clinical response: Progressive disease [1, 13]: 0 (0) n (%)
- Composite endpoint cCR/pCR: Responders [1, 13]: 0 (0) n (%)
- Pathologic complete response: Responders [1, 13]: 0 (0) n (%)
- Dose proportionality of exposure ([2]; across all dose levels after single and multiple dosing): dose proportional
- half-life ([2]; human, plasma, oral, Mean terminal half-life, all dosing groups, independent of the dose level): 5 to 6 h
- Accumulation after multiple once-daily dosing ([2]; in vivo): No relevant peposertib accumulation
- NAR score, median ([3]; 100-mg dose cohort): 9.4
- NAR score, median ([3]; 150-mg dose cohort): 13.8
- NAR score, median ([3]; 250-mg dose cohort): 15.0
- Patients with a Ryan score of 1 ([3]; one each in the 100-mg and 150-mg cohorts): two patients
- DLT reported overall ([4]; all dose cohorts): five
- Peposertib dose considered tolerable in combination with RT and capecitabine ([4]; based on the totality of safety data): ≤ 150 mg once daily
- Dose-limiting toxicities, patients with DLT of evaluable patients ([4]; peposertib 100 mg once daily + CRT, radiation skin injury and enterocolitis): one out of five
- Dose-limiting toxicities, patients with DLT of evaluable patients ([4]; peposertib 250 mg once daily + CRT, two enterocolitis and one proctitis): three out of six
- MTD and RP2D ([4]; peposertib + capecitabine-based CRT, study enrollment prematurely discontinued): not declared
- Disease-free survival time: Median [5, 9]: 21.2 mo
- Disease-free survival time: Minimum [5, 9]: 0 mo
- Disease-free survival time: Number of events (PD, deaths) [5, 9]: 5 (26.3) n (%)
- Disease-free survival time: maximum [5, 9]: 23.5 mo
- Disease-free survival rate at 18 months ([5]; all cohorts, Kaplan-Meier estimate, 95% CI, 25.9–87.9): 65.9%
- Median DFS ([5]; all cohorts, 95% CI, 18.0–not done): 21.2 months
- Locoregional recurrence within the study period ([5]; nine patients who underwent surgery, follow-up of up to 2 years): none
- Progression events at data cutoff ([5]; three deaths, two progressive disease events): five
- Toxicity of peposertib monotherapy [6]: no significant toxicity
- Dose recommended for further evaluation ([6]; monotherapy): 400 mg twice daily
- Peposertib dose at which inhibition of DNA-PK autophosphorylation was observed (DNA-PK): ≥ 150 mg
- Dose dependence of late toxicities ([7]; across the peposertib dose range): no discernible indication of a dose-dependent effect
- Late toxicities: anemia ([7]; all cohorts): 3 n
- Patients with late toxicities ([7]; all cohorts, 18 patients, data cutoff March 22, 2022): 94.7%
- Grade ≥3 late toxicities ([7]; all cohorts, at data cutoff): 11 patients
- Late toxicities: proctitis ([7]; all cohorts, n = 3): 15.8%
- Late toxicities: gastrointestinal disorders ([7]; all cohorts, n = 12): 63.2%
- Patients who died during the study ([7]; all considered unrelated to study treatment, not treatment-emergent): Three
- Safety of combination with RT and full doses of cisplatin [8]: could not be safely combined
